Assays:
[1] = Cytotoxicity against human A2780/TAX cells assessed as survival at 10 uM after 48 hrs by MTT assay relative to control; type: cell-based, A2780/Taxol; conditions: read-out: Survival
Summary of the method: (§1)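 Survival ratio (%) determined from the surviving fraction after treatment. Reported as mean of three independent experiments.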

[2] = system: A2780/Taxol; test: Reversal ratio of IC50 for paclitaxel-induced cytotoxicity against human A2780/TAX cells in absence of compound to IC50 paclitaxel-induced cytotoxicity against human A2780/TAX cells in presence of compound; type: functional
[3] = Cytotoxicity against HOSEC assessed as survival at 10 uM after 48 hrs by MTT assay relative to control; conditions: human, HOSEC cells; read-out: Survival; summary of the method: as §1
[4] = Cytotoxicity against HUVEC assessed as survival at 10 uM after 48 hrs by MTT assay relative to control; type: cell-based; conditions: human, HUVEC cells; read-out: Survival; summary of the method: as §1
[5] = Cytotoxicity against human T29 cells assessed as survival at 10 uM after 48 hrs by MTT assay relative to control; type: cell-based; conditions: read-out: Survival; summary of the method: as §1
[6] = Cytotoxicity against human KBV cells assessed as survival at 10 uM after 48 hrs by MTT assay relative to control; type: cell-based; conditions: read-out: Survival; summary of the method: as §1
[7] = Reversal ratio of IC50 for vincristine-induced cytotoxicity against human KBV cells in absence of compound to IC50 for vincristine-induced cytotoxicity against human KBV cells in presence of compound; type: functional
[8] = Reversal ratio of IC50 for cisplatin-induced cytotoxicity against human A2780/CDDP cells in absence of compound to IC50 for cisplatin-induced cytotoxicity against human A2780/CDDP cells in presence of compound; type: functional
[9] = Cytotoxicity against human A2780/CDDP cells assessed as survival at 10 uM after 48 hrs by MTT assay relative to control; type: cell-based; conditions: read-out: Survival; summary of the method: as §1
[10] = Resistance ratio of IC50 for human KBV cells to IC50 for human KB cells; type: functional
[11] = system: KB; test: Cytotoxicity against human KB cells after 48 hrs by MTT assay; type: functional, cell-based

SMILES	viability at 48 h, 10 µM [1] [%]	Ratio IC50 [2]	viability at 48 h, 10 µM [3] [%]	viability at 48 h, 10 µM [4] [%]	viability at 48 h, 10 µM [5] [%]	viability at 48 h, 10 µM [6] [%]	Ratio IC50 [7]	Ratio IC50 [8]	viability at 48 h, 10 µM [9] [%]	Ratio IC50 [10]	IC50 [11] [nM]
CCOc1ccc2c(C)cc(=O)oc2c1COC(=O)c1ccc(Cl)c([N+](=O)[O-])c1	78.7	31	50.1	81	72.6	–	–	–	–	–	–
COc1cc(OC)c(C(=O)OCc2c(OC(C)C)ccc3c(C)cc(=O)oc23)cc1OC	106	161	86.3	72.7	90.9	–	–	–	–	–	–
Cc1ccc(C(=O)OCc2c(OC(C)C)ccc3c(C)cc(=O)oc23)cc1	95.2	95	79.8	75.6	91.2	–	–	–	–	–	–
CCOc1ccc2c(C)cc(=O)oc2c1COC(=O)c1ccc(C(C)(C)C)cc1	95.1	158	79.8	76	87.1	–	–	–	–	–	–
CCOc1ccc2c(C)cc(=O)oc2c1COC(=O)c1cc(OC)c(OC)c(OC)c1	97.6	51	86.7	99.7	103	–	–	–	–	–	–
CCOc1ccc2c(C)cc(=O)oc2c1COC(=O)c1ccc(F)cc1	93.4	61	78.3	87.2	88.6	–	–	–	–	–	–
CCOc1ccc2c(C)cc(=O)oc2c1COC(=O)/C=C/c1ccccc1	98.9	97	92.2	84.7	98.7	–	–	–	–	–	–
Cc1cc(=O)oc2c(COC(=O)c3ccc(C(C)(C)C)cc3)c(OC(C)C)ccc12	104	72	90.6	83.7	96	–	–	–	–	–	–
CCOc1ccc2c(C)cc(=O)oc2c1COC(=O)c1ccc(OC)c(OC)c1	83.1	101	72	83.4	86.1	–	–	–	–	–	–
Cc1cc(=O)oc2c(COC(=O)c3cccc(N(C)C)c3)c(OC(C)C)ccc12	102	86	76	84.8	90.8	–	–	–	–	–	–
CCCc1ccc(C(=O)OCc2c(OCC)ccc3c(C)cc(=O)oc23)cc1	84	54	76	78.4	97.2	–	–	–	–	–	–
CCOc1ccc2c(C)cc(=O)oc2c1COC(=O)c1ccc(C)cc1	95.8	26	64.7	77.1	86.1	–	–	–	–	–	–
CCOc1ccc2c(C)cc(=O)oc2c1COC(=O)c1cccc(OC)c1	76.5	56	68.4	79.8	83.4	–	–	–	–	–	–
Cc1cc(=O)oc2c(COC(=O)/C=C/c3ccccc3)c(OC(C)C)ccc12	103	32	105	95.9	104	–	–	–	–	–	–
COc1ccc(/C=C/C(=O)OCc2c(OC(C)C)ccc3c(C)cc(=O)oc23)cc1	98.1	496	93.6	98.9	90.4	108	1257	0.78	131	–	–
CCOc1ccc2c(C)cc(=O)oc2c1COC(=O)CCc1ccc(OC)cc1	101	6	73.5	85	91.3	–	–	–	–	–	–
Cc1cc(=O)oc2c(COC(=O)c3ccc(F)cc3)c(OC(C)C)ccc12	102	93	70.5	79.7	85.3	–	–	–	–	–	–
CCOc1ccc2c(C)cc(=O)oc2c1COC(=O)c1c(F)cccc1F	101	72	78.2	86.3	94.6	–	–	–	–	–	–
CCOc1ccc2c(C)cc(=O)oc2c1COC(=O)/C=C/c1ccc(Cl)cc1	102	14	90.7	101	106	–	–	–	–	–	–
COc1ccc(C(=O)OCc2c(OC(C)C)ccc3c(C)cc(=O)oc23)cc1OC	102	197	107	84.2	101	–	–	–	–	–	–
CCCc1ccc(C(=O)OCc2c(OC(C)C)ccc3c(C)cc(=O)oc23)cc1	101	45	87.5	82.2	92.7	–	–	–	–	–	–
CCOc1ccc2c(C)cc(=O)oc2c1COC(=O)c1cccc(N(C)C)c1	97	224	97.2	96.3	106	104	314	0.83	117	–	–
Cc1cc(=O)oc2c(CO)c(OC(C)C)ccc12	94.6	–	80.2	84.7	88.6	–	–	–	–	–	–
CCOc1ccc2c(C)cc(=O)oc2c1COC(=O)c1cc(OC)c(OC)cc1OC	84.1	47	78.2	88.8	89.5	–	–	–	–	–	–
COc1cc(C(=O)OCc2c(OC(C)C)ccc3c(C)cc(=O)oc23)cc(OC)c1OC	94.6	354	61.7	73.1	81.5	96.1	134	0.86	65.5	–	–
CCOc1ccc2c(C)cc(=O)oc2c1COC(=O)/C=C/c1ccc(OC)cc1	83.6	735	84.9	93.8	98.9	105	793	0.76	123	–	–
CC[C@]1(O)C[C@H]2CN(CCc3c([nH]c4ccccc34)[C@@](C(=O)OC)(c3cc4c(cc3OC)N(C=O)[C@H]3[C@@](O)(C(=O)OC)[C@H](OC(C)=O)[C@]5(CC)C=CCN6CC[C@]43[C@@H]65)C2)C1 [VINCRISTINE]	–	–	–	–	–	–	–	–	–	3173	0.21

— ChEMBL document CHEMBL4308879, “Seco-4-methyl-DCK derivatives as potent chemosensitizers” (Bioorg Med Chem Lett, 2019)
